For assay [1], the target named is T1, Alpha-2C adrenergic receptor (Homo sapiens) (UniProt P18825).
T1 sequence (whole entry): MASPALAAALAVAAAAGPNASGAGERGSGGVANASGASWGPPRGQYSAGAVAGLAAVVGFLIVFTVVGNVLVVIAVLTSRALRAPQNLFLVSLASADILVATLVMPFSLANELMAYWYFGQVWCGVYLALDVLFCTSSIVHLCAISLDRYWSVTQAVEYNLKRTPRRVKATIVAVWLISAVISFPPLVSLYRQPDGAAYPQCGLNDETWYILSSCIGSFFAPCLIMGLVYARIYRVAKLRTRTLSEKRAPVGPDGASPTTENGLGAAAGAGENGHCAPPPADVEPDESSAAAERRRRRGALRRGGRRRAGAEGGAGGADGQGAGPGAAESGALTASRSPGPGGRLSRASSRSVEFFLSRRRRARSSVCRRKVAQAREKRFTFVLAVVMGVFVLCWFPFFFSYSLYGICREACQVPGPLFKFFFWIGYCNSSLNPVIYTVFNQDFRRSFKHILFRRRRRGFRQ
The assay can be described thus: Intrinsic activity at human Alpha-2C adrenoceptor expressed in CHO cells assessed as extracellular acidification by cytosensor microphysiometry relative to noradrenaline. The format is cell-based. In outline:
(§1)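 Cytosensor microphysiometry on the same CHO cell lines expressing individual human α2-AR subtypes. pEC50, pKb and intrinsic activity were derived, with ia expressed as a fraction of full agonist (-)-noradrenaline (taken as 1). ia <0.3 was scored not active. Values are mean ± SEM of three to six separate experiments.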

The target in assay [2] is T2, Alpha-2B adrenergic receptor (Homo sapiens) (UniProt P18089).
T2 sequence (whole entry): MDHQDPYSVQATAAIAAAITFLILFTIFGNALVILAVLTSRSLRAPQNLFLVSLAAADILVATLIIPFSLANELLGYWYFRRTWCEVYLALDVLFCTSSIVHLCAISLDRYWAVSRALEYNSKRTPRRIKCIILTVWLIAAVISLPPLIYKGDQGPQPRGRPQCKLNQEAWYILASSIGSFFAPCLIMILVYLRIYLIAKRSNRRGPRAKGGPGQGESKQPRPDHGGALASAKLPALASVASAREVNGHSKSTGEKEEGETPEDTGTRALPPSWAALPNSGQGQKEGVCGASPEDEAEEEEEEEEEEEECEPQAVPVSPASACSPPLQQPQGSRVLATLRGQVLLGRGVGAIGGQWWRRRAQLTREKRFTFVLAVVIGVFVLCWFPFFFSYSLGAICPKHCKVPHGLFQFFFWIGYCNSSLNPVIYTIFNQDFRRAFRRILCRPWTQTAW
The assay can be described thus: Intrinsic activity at human alpha2B adrenoceptor expressed in CHO cells assessed as extracellular acidification by cytosensor microphysiometry relative to noradrenaline. The format is cell-based. Summed up:
as §1

Assay [3] deals with T3, Alpha-2B adrenergic receptor (Homo sapiens, UniProt P18089).
T3 sequence (P18089 whole entry): T2 sequence (whole entry)
The assay can be described thus: Agonist activity at human alpha2B adrenoceptor expressed in CHO cells assessed as extracellular acidification by cytosensor microphysiometry. It counts as functional, cell-based. In outline:
as §1

Assay [4] addresses T4, Alpha-2C adrenergic receptor (Homo sapiens, UniProt P18825).
T4 sequence (P18825 whole entry): T1 sequence (whole entry)
The assay can be described thus: Displacement of [3H]RX821002 from human Alpha-2C adrenoceptor expressed in CHO cell membrane after 30 mins by liquid scintillation counting. The format is cell membranes. Summed up:
(§2)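 Competition binding against [3H]RX 821002 on membrane preparations from CHO cells, each line expressing one human α2-AR subtype (α2A, α2B or α2C); affinities reported as pKi.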

Assay [5] deals with T3, Alpha-2B adrenergic receptor. The assay can be described thus: Displacement of [3H]RX821002 from human alpha2B adrenoceptor expressed in CHO cell membrane after 30 mins by liquid scintillation counting. It counts as cell membranes. Summed up: as §2
In general terms: Loss of bound radioactivity is the signal in a displacement assay; it reports binding, not function.

For assay [6], the target named is T5, Alpha-2A adrenergic receptor (Homo sapiens) (UniProt P08913).
T5 sequence (whole entry): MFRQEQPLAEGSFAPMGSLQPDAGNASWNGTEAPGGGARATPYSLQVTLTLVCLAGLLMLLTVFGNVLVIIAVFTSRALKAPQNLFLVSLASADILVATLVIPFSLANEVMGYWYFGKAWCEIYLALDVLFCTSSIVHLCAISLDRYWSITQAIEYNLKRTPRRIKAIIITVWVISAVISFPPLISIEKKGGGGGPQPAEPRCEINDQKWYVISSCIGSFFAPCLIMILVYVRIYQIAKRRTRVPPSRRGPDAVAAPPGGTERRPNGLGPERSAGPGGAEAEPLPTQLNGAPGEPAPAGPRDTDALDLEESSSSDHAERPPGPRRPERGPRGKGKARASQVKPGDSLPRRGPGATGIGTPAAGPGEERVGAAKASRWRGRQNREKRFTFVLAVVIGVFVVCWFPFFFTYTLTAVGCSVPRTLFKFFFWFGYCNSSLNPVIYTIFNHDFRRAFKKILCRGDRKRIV
The assay can be described thus: Antagonist activity at human alpha2A adrenoceptor expressed in CHO cells assessed as extracellular acidification by cytosensor microphysiometry. The format is functional, cell-based. Summed up: as §1

Assay [7] deals with T4, Alpha-2C adrenergic receptor. The assay can be described thus: Agonist activity at human Alpha-2C adrenoceptor expressed in CHO cells assessed as extracellular acidification by cytosensor microphysiometry. The format is functional, cell-based. Summed up: as §1
The target in assay [8] is T6, Alpha-2A adrenergic receptor (Homo sapiens, UniProt P08913).
T6 sequence (P08913 whole entry): T5 sequence (whole entry)
The assay can be described thus: Displacement of [3H]RX821002 from human alpha2A adrenoceptor expressed in CHO cell membrane after 30 mins by liquid scintillation counting. The format is cell membranes. In outline:
as §2

In the case of `NC[C@H](O)c1ccc(O)c(O)c1`, the Intrinsic activity in assay [1] and in assay [2] was 1 each time.
In general, EC50 refers to the concentration at which the effect is half-maximal. The Ki is the dissociation constant of the complex between target and ligand, obtained from inhibition or displacement. Higher therefore signals weaker binding. A word on the pKb: it is the negative decadic logarithm of the Kb, by convention in mol/L. As to `c1ccc(C2CC2)c(OCC2=NCCN2)c1` [CIRAZOLINE], the EC50 in assay [3] is 1000 nM; in assay [7], 398 nM. Further, the inhibitory constant (Ki) is 550 nM in assay [4], 525 nM in assay [5] and 58.9 nM in assay [8]. Also, the Intrinsic activity in assay [1] was 0.8; in assay [2], 1. The pKb in assay [6] amounted to 6.4.

These data come from ChEMBL document CHEMBL1156735, “Might adrenergic alpha2C-agonists/alpha2A-antagonists become novel therapeutic tools for pain treatment with morphine?” (J Med Chem, 2009).
